The source made the active and inactive calls. The rule behind the calls is not given here.
How the values were obtained:
A673 = assay: Cytotoxicity against human A673 cells assessed as cell viability at 10 to 100 uM after 72 hrs by MTT assay; format: functional, cell-based
Outline: (§1)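 Sarcosphere-derived CSC cultures exposed 72 h to concentrations from 100 μM down to 0.1 μM. Viability compared with DMSO-only treated cells. IC50 calculated by linear regression.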

A204 = assay: Cytotoxicity against human A204 cells assessed as cell viability at 10 to 100 uM after 72 hrs by MTT assay; format: functional, cell-based
SK-ES1 = assay: Cytotoxicity against human SK-ES-1 cells assessed as cell viability at 10 to 100 uM after 72 hrs by MTT assay; format: functional, cell-based; outline: as §1
MG-63 = assay: Cytotoxicity against human MG63 cells assessed as cell viability at 10 to 100 uM after 72 hrs by MTT assay; format: functional, cell-based; outline: as §1
RD = assay: Cytotoxicity against human RD cells assessed as cell viability at 10 to 100 uM after 72 hrs by MTT assay; format: functional, cell-based
HOS = assay: Cytotoxicity against HOS cells assessed as cell viability at 10 to 100 uM after 72 hrs by MTT assay; format: functional, cell-based; conditions: Homo sapiens
[1] = Cytotoxicity against human MG63 cells assessed as inhibition of cell viability after 72 hrs by MTT assay; format: functional, MG-63
Outline: (§2)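 Stem-like cells were taken from sarcosphere cultures and exposed for 72 h to concentrations from 100 μM down to 0.1 μM. Viability was compared with cells given DMSO vehicle alone. IC50 was calculated by linear regression of the dose-response curves.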

[2] = Cytotoxicity against human SK-ES-1 cells assessed as inhibition of cell viability after 72 hrs by MTT assay; format: functional, SK-ES1; outline: as §2

O=c1nc2oc3ccc4ccccc4c3cc-2c(=O)n1-c1ccccc1
Activity (A673): Active
Activity (A204): Active
Activity (SK-ES1): Active
Activity (MG-63): Active
Activity (RD): Active
Activity (HOS): Active

Cn1c(/C=C/C(=O)NO)ccc1/C=C/C(=O)c1cccc(F)c1
INH [1]: 38.3 µM
INH [2]: 50.7 µM

Source: ChEMBL document CHEMBL3425488, “Novel histone deacetylase inhibitors induce growth arrest, apoptosis, and differentiation in sarcoma cancer stem cells” (J Med Chem, 2015)
